Consider 3 molecules from PMC1557817 (Nucleic Acids Research, 2006).

Where two headings read alike, the source gives them in different places.

One assay deals with human eRF3 (Homo sapiens, UniProt P15170). Nature of the assay: ITC binding of ligands to eRF3. Summed up: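 Run at 25°C in phosphate buffer pH 7.5 (25 mM K2HPO4, 0.1 M KCl, 10% glycerol, 1 mM DTT), MgCl2 0–10 mM. Cell: 6–15 μM His-tagged human eRF3 (aa 139–637), alone or with full-length eRF1, both E. coli-expressed. Syringe: ligand at 50–300 μM, 10 μl injections. Dilution heat subtracted; one-set-of-sites fit gave Ka and ΔH; ΔG and ΔS calculated; 2–4 repeats.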

For another assay, the target named is prokaryotic RF3. The note with it: 5 mM Mg^2+ ref 28; cited from earlier work.
In the next assay the test system is S.pombe eRF3. The note with it: 2.0–2.5 mM Mg^2+ ref 24; cited from earlier work.
For the next assay, the target named is eRF3•GDP (Homo sapiens, UniProt P15170). Nature of the assay: ITC binding of ligands to the eRF3•GDP complex. The note with it: absence of eRF1.
Another assay has as its target eRF1•eRF3 (Homo sapiens, UniProt P15170). Nature of the assay: ITC binding of guanine nucleotides to the eRF1•eRF3 complex.
For another assay, the target named is eRF1•eRF3•GDP (Homo sapiens, UniProt P15170). Nature of the assay: Displacement ITC: eRF1•eRF3 saturated with GDP titrated with GTP. The note with it: Tris buffer, 2 mM Mg^2+, competitive ligand binding model. Summed up:
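Proteins: human eRF1 and truncated human eRF3 (aa 139–637), both with a C-terminal His6 tag, expressed in E. coli, purified by Ni-NTA then anion exchange, and dialysed into assay buffer. Method: eRF1•eRF3 in the cell was saturated with one HPLC-purified nucleotide, then titrated with 10 μl aliquots of the other. K2 = Kapp(1 + K1[L1]). Run at 25°C, pH 7.5; dilution heats subtracted; 2–4 runs.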

Assay [1] addresses truncated human eRF3 (amino acids 139-637), C-terminal hexahistidine (human) (UniProt P15170). Nature of the assay: ITC. On the technique in general: Isothermal titration calorimetry measures the heat released or taken up as one component is titrated into another.
For assay [2] the target is unchanged. Nature of the assay: ITC. This is another data set of the same source.

Usually Kd stands for the free concentration of one partner at which half of the binding sites on the other are occupied at equilibrium, for simple one-to-one binding. Take `Nc1nc2c(ncn2[C@@H]2O[C@H](COP(=O)(O)OP(=O)(O)O)[C@@H](O)[C@H]2O)c(=O)[nH]1` [GDP]: on human eRF3 (both phosphate and Tris buffers), the “fold increase of Kd at 2 mM Mg^2+ versus absence of Mg^2+” value came to 1.7 fold. Further, the Kd on prokaryotic RF3 was 5.5 nM. Besides, in the assay on S.pombe eRF3, the “affinity of GDP for yeast eRF3 (in words)” value is recorded as “lost”.

Consider `Nc1nc2c(ncn2[C@@H]2O[C@H](COP(=O)(O)OP(=O)(O)OP(=O)(O)O)[C@@H](O)[C@H]2O)c(=O)[nH]1` [GTP], for which, at human eRF3 (phosphate or Tris, absence and presence of 2 mM Mg^2+), the “GTP binding to eRF3 (in words)” value is “failed to reveal any measurable GTP binding”. For the same molecule, the “GTP binding to eRF3•GDP (in words)” value on eRF3•GDP was “no binding was detected”. In addition, the “constant of GTP binding relative to that of GDP binding” value at eRF1•eRF3 (2.0 mM Mg^2+) was “four times higher”. The “GTP binding, direct titration (in words)” value on eRF1•eRF3 (Tris buffer) is given as “signal is too low to be measured directly”. Further, at eRF1•eRF3 (physiological Mg^2+ versus absence of Mg^2+), the “fold increase of GTP affinity by Mg^2+” value stood at 6 fold. The GTP binding constant on eRF1•eRF3•GDP is 1.8e+06 M⁻¹.

For orientation: stoichiometry N means the number of molecules, sites or subunits per partner or assembly. The molecule “human eRF1 (wild-type), C-terminal hexahistidine (from UniProt P62495 1-437) (natural protein)” returned a dHobs (observed, not corrected for protonation) in assay [1] of -13.5 kcal/mol. In assay [2], this molecule displayed a dHobs (observed, not corrected for protonation) of -19.2 kcal/mol and a stoichiometry N of 0.47.
